Reference: ChEMBL document CHEMBL1139985, “Discovery of (S)-2-((S)-2-(3,5-difluorophenyl)-2-hydroxyacetamido)-N-((S,Z)-3-methyl-4-oxo-4,5-dihydro-3H-benzo[d][1,2]diazepin-5-yl)propanamide (BMS-433796): a gamma-secretase inhibitor with Abeta lowering activity in a transgenic mouse model of Alzheimer's disease” (Bioorg Med Chem Lett, 2007)
Each block holds one compound with its values, some of them ahead of it. Calls of active or inactive are those of the source. The rule behind the calls is not given here.

Experiments:
Gamma-secretase = experiment: Inhibition of gamma secretase assessed as reduction of amyloid beta level in H4 cells; format: cell-based, Homo sapiens
Summary of the method: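 H4 cells; Aβ40 lowering measured in a cell-based assay; IC50 values are means of two experiments, 16 data points each, intra-assay variance <10%.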

[1] = Drug level in Tg2576 mouse plasma at 30 umol/kg, po after 3 hrs; format: ADME, organism-based; conditions: read-out: Drug uptake
Summary of the method: (§1)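 Tg2576 mice, single oral dose of 30 µmol/kg; brain and plasma sampled 3 h after dosing for Aβ (% inhibition) and compound levels; n = 7-10; means ± SEM.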

[2] = Drug level in Tg2576 mouse brain at 30 umol/kg, po after 3 hrs; format: ADME, organism-based; conditions: read-out: Drug uptake; summary of the method: as §1
Mus musculus [3] = experiment: Inhibition of beta amyloid peptide in Tg2576 mouse brain at 30 umol/kg, po after 3 hrs; format: functional; summary of the method: as §1
Mus musculus [4] = experiment: Inhibition of beta amyloid peptide in Tg2576 mouse plasma at 30 umol/kg, po after 3 hrs; format: functional; summary of the method: as §1
Mus musculus [5] = experiment: Inhibition of beta amyloid peptide in po dosed Tg2576 mouse plasma after 3 hrs; format: functional
Summary of the method: (§2)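 Tg2576 mice dosed orally; brain and plasma Aβ measured 3 h after dosing; ED50 derived from dose-dependent Aβ reduction.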

Mus musculus [6] = experiment: Inhibition of beta amyloid peptide in po dosed Tg2576 mouse brain after 3 hrs; format: functional, organism-based; summary of the method: as §2
[7] = Oral bioavailability in Sprague-Dawley rat at 35 umol/kg; format: ADME, organism-based; conditions: in vivo
Summary of the method: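 Rats dosed orally with a PEG-400 suspension at 35 µmol/kg; bioavailability from plasma exposure.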

Mus musculus [8] = organism: Mus musculus; experiment: Reduction of beta amyloid peptide in Tg2576 mouse brain after 12 hrs; format: functional, organism-based
Mus musculus [9] = experiment: Inhibition of beta amyloid peptide in Tg2576 mouse brain at 4 umol/kg, po qd after 1 day; format: functional; design: scale not given: the % may be the effect or the level left
Summary of the method: (§3)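 Tg2576 mice dosed orally at 4 or 30 µmol/kg, once daily for 1 or 14 days or twice daily (30 µmol/kg); brain Aβ inhibition measured.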

Mus musculus [10] = experiment: Inhibition of beta amyloid peptide in Tg2576 mouse brain at 30 umol/kg, po, qd after 14 days; format: functional; design: scale not given: the % may be the effect or the level left; summary of the method: as §3
Mus musculus [11] = organism: Mus musculus; experiment: Reduction of beta amyloid peptide in Tg2576 mouse plasma after 12 hrs; format: functional, organism-based
Mus musculus [12] = experiment: Toxicity in Tg2576 mouse at 30 umol/kg, po bid after 10 days; format: organism-based; conditions: in vivo, 240 h
Summary of the method: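 Tg2576 mice dosed orally at 30 µmol/kg twice daily; clinical signs, body weight and mortality monitored; intestinal histopathology assessed.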

Homo sapiens = organism: Homo sapiens; experiment: Ratio of IC50 for Notch processing to IC50 for amyloid beta processing
Mus musculus [13] = organism: Mus musculus; experiment: Increase in beta amyloid peptide in Tg2576 mouse plasma after 24 hrs; format: functional
[14] = Inhibition of human Cytochrome P450; format: ADME
Summary of the method: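 Inhibition of human CYPs measured in vitro as IC50.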

[15] = Terminal half life in Sprague-Dawley rat at 2.3 umol/kg, iv; format: ADME, organism-based; conditions: in vivo
Mus musculus [16] = experiment: Inhibition of beta amyloid peptide in Tg2576 mouse brain at 30 umol/kg, po bid after 14 days; format: functional; design: scale not given: the % may be the effect or the level left; summary of the method: as §3
Mus musculus [17] = experiment: Inhibition of beta amyloid peptide in Tg2576 mouse brain at 30 umol/kg, po qd after 1 day; format: functional; design: scale not given: the % may be the effect or the level left; summary of the method: as §3
Mus musculus [18] = experiment: Inhibition of beta amyloid peptide in Tg2576 mouse brain at 4 umol/kg, po qd after 14 days; format: functional; design: scale not given: the % may be the effect or the level left; summary of the method: as §3
[19] = Clearance in Sprague-Dawley rat at 2.3 umol/kg, iv; format: ADME, organism-based; conditions: in vivo

IC50 (Gamma-secretase): 1 nM
SMILES: C[C@H](NC(=O)Cc1ccsc1)C(=O)NC1C(=O)N(C)N=Cc2ccccc21 (some centres undefined)

IC50 (Gamma-secretase): 0.7 nM
SMILES: CC(C)C[C@H](NC(=O)Cc1ccsc1)C(=O)NC1C(=O)N(C)N=Cc2ccccc21 (some centres undefined)

IC50 (Gamma-secretase): 8 nM
SMILES: C[C@H](NC(=O)Cc1cccc(F)c1)C(=O)NC1C(=O)N(C)N=Cc2ccccc21 (some centres undefined)

IC50 (Gamma-secretase): 4 nM
SMILES: CC(C)N1N=Cc2ccccc2C(NC(=O)[C@H](C)NC(=O)Cc2cc(F)cc(F)c2)C1=O (some centres undefined)

IC50 (Gamma-secretase): 1.9 nM
SMILES: CC(C)C[C@H](NC(=O)Cc1cccs1)C(=O)NC1C(=O)N(C)N=Cc2ccccc21 (some centres undefined)

IC50 (Gamma-secretase): 30 nM
concentration at 3 h [1]: 546 nM
concentration at 3 h [2]: 72 nM
SMILES: C[C@H](NC(=O)[C@@H](O)c1cc(F)cc(F)c1)C(=O)N[C@H]1C(=O)N(C)N=Cc2ccccc21
inhibition in vivo at 30 µmol/kg (Mus musculus [3]): 29%

IC50 (Gamma-secretase): 24 nM
SMILES: C[C@H](NC(=O)Cc1ccco1)C(=O)NC1C(=O)N(C)N=Cc2ccccc21 (some centres undefined)

IC50 (Gamma-secretase): 3 nM
SMILES: C[C@H](NC(=O)Cc1cccs1)C(=O)NC1C(=O)N(C)N=Cc2ccccc21 (some centres undefined)

IC50 (Gamma-secretase): 2 nM
SMILES: CC1=NN(C)C(=O)C(NC(=O)[C@H](C)NC(=O)Cc2ccoc2)c2ccccc21 (some centres undefined)

IC50 (Gamma-secretase): 59 nM
SMILES: C[C@H](NC(=O)Cc1ccc(F)cc1)C(=O)NC1C(=O)N(C)N=Cc2ccccc21 (some centres undefined)

IC50 (Gamma-secretase): 0.5 nM
SMILES: CC(C)C[C@H](NC(=O)Cc1cc(F)cc(F)c1)C(=O)NC1C(=O)N(C)N=Cc2ccccc21 (some centres undefined)

IC50 (Gamma-secretase): 269 nM
SMILES: C[C@H](NC(=O)Cc1ccc2ccccc2c1)C(=O)NC1C(=O)N(C)N=Cc2ccccc21 (some centres undefined)

IC50 (Gamma-secretase): 0.2 nM
SMILES: C[C@H](NC(=O)[C@@H](O)c1cc(F)cc(F)c1)C(=O)NC1C(=O)N(C)N=Cc2ccccc21 (some centres undefined)

IC50 (Gamma-secretase): 56 nM
SMILES: CC(C)C[C@H](NC(=O)[C@H](O)c1ccccc1)C(=O)NC1C(=O)N(C)N=Cc2ccccc21 (some centres undefined)

IC50 (Gamma-secretase): 14 nM
SMILES: CC(C)C[C@H](NC(=O)CC1CCCCC1)C(=O)NC1C(=O)N(C)N=Cc2ccccc21 (some centres undefined)

IC50 (Gamma-secretase): 9 nM
concentration at 3 h [1]: 205 nM
concentration at 3 h [2]: 6 nM
SMILES: C[C@H](NC(=O)Cc1cc(F)cc(F)c1)C(=O)NC1C(=O)N(C)NCc2ccccc21 (some centres undefined)
inhibition in vivo at 30 µmol/kg (Mus musculus [4]): 80%
ED50 (Mus musculus [5]): 5 µmol/kg
inhibition in vivo at 30 µmol/kg (Mus musculus [3]): 51%

IC50 (Gamma-secretase): 750 nM
SMILES: C[C@H](NC(=O)[C@H](O)c1cc(F)cc(F)c1)C(=O)N[C@H]1C(=O)N(C)N=Cc2ccccc21

IC50 (Gamma-secretase): 43 nM
SMILES: C[C@H](NC(=O)CC1CCCCC1)C(=O)NC1C(=O)N(C)N=Cc2ccccc21 (some centres undefined)

IC50 (Gamma-secretase): 2 nM
SMILES: CC(C)C[C@H](NC(=O)Cc1cccc(F)c1)C(=O)NC1C(=O)N(C)N=Cc2ccccc21 (some centres undefined)

IC50 (Gamma-secretase): 10 nM
concentration at 3 h [1]: 2750 nM
concentration at 3 h [2]: 202 nM
SMILES: C[C@H](NC(=O)[C@H](O)c1cc(F)cc(F)c1)C(=O)N[C@@H]1C(=O)N(C)N=Cc2ccccc21
inhibition in vivo at 30 µmol/kg (Mus musculus [4]): 86%
inhibition in vivo at 30 µmol/kg (Mus musculus [3]): 91%
Activity (Mus musculus [6]): Active

IC50 (Gamma-secretase): 6 nM
concentration at 3 h [1]: 199 nM
concentration at 3 h [2]: 12 nM
SMILES: C[C@H](NC(=O)Cc1cc(F)cc(F)c1)C(=O)NC1C(=O)N(C)N=Cc2ccccc21 (some centres undefined)
inhibition in vivo at 30 µmol/kg (Mus musculus [4]): 75%
inhibition in vivo at 30 µmol/kg (Mus musculus [3]): 54%

IC50 (Gamma-secretase): 0.4 nM
SMILES: CC(C)C[C@H](NC(=O)[C@@H](O)c1ccccc1)C(=O)NC1C(=O)N(C)N=Cc2ccccc21 (some centres undefined)

IC50 (Gamma-secretase): 14 nM
SMILES: CC(C)C[C@H](NC(=O)Cc1ccc(F)cc1)C(=O)NC1C(=O)N(C)N=Cc2ccccc21 (some centres undefined)

IC50 (Gamma-secretase): 1 nM
concentration at 3 h [1]: 2090 nM
concentration at 3 h [2]: 280 nM
SMILES: C[C@H](NC(=O)C(=O)c1cc(F)cc(F)c1)C(=O)NC1C(=O)N(C)N=Cc2ccccc21 (some centres undefined)
inhibition in vivo at 30 µmol/kg (Mus musculus [4]): 98%
inhibition in vivo at 30 µmol/kg (Mus musculus [3]): 92%

IC50 (Gamma-secretase): 1.3 nM
SMILES: CC1=NN(C)C(=O)C(NC(=O)[C@H](C)NC(=O)Cc2cc(F)cc(F)c2)c2ccccc21 (some centres undefined)

IC50 (Gamma-secretase): 162 nM
SMILES: C[C@H](NC(=O)Cc1cccnc1)C(=O)NC1C(=O)N(C)N=Cc2ccccc21 (some centres undefined)

bioavailability [7]: 31%
IC50 (Gamma-secretase): 0.3 nM
concentration at 3 h [1]: 1960 nM
Ratio IC50 (Homo sapiens): 0.5
IC50 [14]: > 100000 nM
concentration at 3 h [2]: 133 nM
half-life [15]: 4.6 h
clearance [19]: 5.2 mL/min/kg
SMILES: C[C@H](NC(=O)[C@@H](O)c1cc(F)cc(F)c1)C(=O)N[C@@H]1C(=O)N(C)N=Cc2ccccc21
inhibition in vivo at 30 µmol/kg (Mus musculus [4]): 88%
Activity (Mus musculus [8]): Active
Activity (Mus musculus [9]): 25%
Activity (Mus musculus [10]): 89%
Activity (Mus musculus [11]): Active
Activity (Mus musculus [12]): Toxic
Activity (Mus musculus [13]): 60%
inhibition in vivo at 30 µmol/kg (Mus musculus [3]): 90%
Activity (Mus musculus [16]): 98%
Activity (Mus musculus [6]): Active
Activity (Mus musculus [17]): 83%
Activity (Mus musculus [18]): 38%

IC50 (Gamma-secretase): 10 nM
SMILES: C[C@H](NC(=O)Cc1cccc(Cl)c1)C(=O)NC1C(=O)N(C)N=Cc2ccccc21 (some centres undefined)

IC50 (Gamma-secretase): 22 nM
SMILES: CC(C)C[C@H](NC(=O)Cc1ccccc1F)C(=O)NC1C(=O)N(C)N=Cc2ccccc21 (some centres undefined)
